Results from paper PMC3100183 (Biochemistry, 2011).
Where two headings read alike, the source gives them in different places.

How the values were obtained:
[1] = test system: 47 KDa protein in U937 cell membranes; type: binding; details: for Ki: read-out: Ki (95% Confidence Intervals), inhibition of 20-125I-14,15-EE8ZE-APSA photolabeling, U937 membranes, one-site competitive binding model
[2] = test system: EET binding site/receptor on U937 cell membranes; details: cited from earlier work
bovine coronary arteries [3] = details: for EC50: read-out: EC50, relaxation of bovine coronary artery rings, rings pre-constricted with U46619 (20 nM)
Method in brief: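 Left anterior descending bovine coronary artery rings, preconstricted with U46619 (20 nM). Relaxation expressed as %, with basal tension taken as 100% relaxation. Mean ± SEM, n=6–7.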

[4] = test system: 79 orphan GPCRs overexpressed in HEK293T cells; experiment: Photolabeling of GPCRs overexpressed in HEK293T cells; type: binding; details: 1 nM photoprobe; 79 GPCRs of Table 2
Method in brief: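 HEK293T transiently transfected in 96-well format with N-terminal FLAG-tagged GPCRs (pMEX vector); expression confirmed by anti-FLAG flow cytometry. Lysed 30 min on ice (Tris pH 7.4, NaCl, NP-40, deoxycholate, protease inhibitors), sonicated. Lysates with 1 nM 125I photoprobe at 4°C, UV 15 min, SDS-PAGE, autoradiography. Vector-transfected HEK293T as blank; lysate from an equal number of U937 cells as positive control.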

bovine coronary arteries [5] = details: cited from earlier work
[6] = U937 cell (mixed) membranes, 1 nM photoprobe

Row | SMILES | Inhibition of photolabeling of the 47 KDa protein, in words [1, 6] | Ki [1] | also measured
1 | CCCCC/C=C\C/C=C\C/C=C\C=C\C(=O)CCCC(=O)O [5-oxo-eicosatetraenoic acid] | not inhibited | – | –
2 | CCCCCC=CCC=CCC(O)C(O)CC=CCCCC(=O)O (stereo not drawn) [8,9-DHET, 8,9-dihydroxyeicosatrienoic acid] | not inhibited | – | Effect on 20-125I-14,15-EE5ZE binding, in words [2]: not to displace
3 | CCCCC/C=C\C/C=C\CC1OC1C/C=C\CCCC(=O)O (stereo not drawn) [8,9-EET] | – | 444 nM | –
4 | CCCCC/C=C\C[C@H]1O[C@H]1C/C=C\C/C=C\CCCC(=O)O [11,12-EET] | inhibited | 11.2 nM | –
5 | CCCCCC1OC1CCCCCCC/C=C\CCCC(=O)O (stereo not drawn) [14,15-EE5ZE, 14,15-cis-epoxy-eicosa-5(Z)-enoic acid] | – | 1100 nM | –
6 | CCCCCC1OC1CC=CCC=CCC=CCCCC(=O)O (stereo not drawn) [14,15-EET, 14,15-epoxyeicosatrienoic acid] | inhibited | 8.28 nM | EC50 (bovine coronary arteries [3]): ~2000 nM; Inhibition of photolabeling of the 47 KDa protein, in words ([1]; U937 plasma membranes): inhibited
7 | CCCCCC1SC1C/C=C\C/C=C\C/C=C\CCCC(=O)O (stereo not drawn) [14,15-Thiirane] | did not alter | > 10000 nM | Inhibition of photolabeling of the 47 KDa protein, in words ([1]; U937 cell (mixed) membranes, 1 nM photoprobe, listed as thiirane analog of 14,15-EET): not inhibited
8 | [N-]=[N+]=Nc1cccc(S(=O)(=O)NC(=O)CCCCCC/C=C\CCCCC2OC2CCCCCI)c1 (stereo not drawn) [20-I-14,15-EE8ZE-APSA, 20-iodo-14,15-epoxyeicosa-8Z-enoyl-3-azidophenylsulfonamide] | – | – | ED50 for relaxation of preconstricted bovine coronary arteries, in words (bovine coronary arteries [3]; compared with 14,15-EET): comparable to 14,15-EET; EC50 (bovine coronary arteries [3]): ~2000 nM
9 | [N-]=[N+]=Nc1cccc(S(=O)(=O)NC(=O)CCCCCC/C=C\CCCCC2OC2CCCCC[125I])c1 (stereo not drawn) [20-^125I-14,15-EE8ZE-APSA] | – | – | Photolabeling of lysates of GPCR expressing HEK293T cells, in words [4]: No radiolabeled bands
10 | C#CCOc1ccccc1CCCCCC(=O)NS(C)(=O)=O [MS-PPOH] | partially inhibited | – | Ki ([2]; read-out: Ki, inhibition of 20-125I-14,15-EE5ZE binding): 1560 nM; Effect on 14,15-EET-induced relaxations of bovine coronary arteries, in words (bovine coronary arteries [5]): blocked
11 | CCCCC[C@H](O)/C=C/[C@@H]1[C@@H](C/C=C\CCCC(=O)O)[C@H]2CO[C@@H]1C2 [U46619, 9-11-dideoxy-11α,9a-epoxymethano-prostaglandin F2α] | not inhibited | – | –
12 | CC(=O)N1CCN(c2ccc(OCC3COC(Cn4ccnc4)(c4ccc(Cl)cc4Cl)O3)cc2)CC1 (stereo not drawn) [ketoconazole] | partially inhibited | – | Inhibition of 20-125I-14,15-EE5ZE binding ([2]; 50 μM): 50%
13 | Clc1ccc(COC(Cn2ccnc2)c2ccc(Cl)cc2Cl)c(Cl)c1 (stereo not drawn) [miconazole] | inhibited | – | Inhibition of photolabeling of the 47 KDa protein, in words ([1]; U937 cell (mixed) membranes, 1 nM photoprobe, listed as Miconazole): completely blocked; Effect on 14,15-EET-induced relaxations of bovine coronary arteries, in words (bovine coronary arteries [5]): blocked
14 | C=CCN1CC[C@]23c4c5ccc(O)c4O[C@H]2C(=O)CC[C@@]3(O)[C@H]1C5 [naloxone] | not inhibited | – | –
15 | CCCC(C(=O)OCCN(CC)CC)(c1ccccc1)c1ccccc1 [proadifen] | – | – | Effect on 20-125I-14,15-EE5ZE binding, in words [2]: did not alter; Effect on 14,15-EET-induced relaxations of bovine coronary arteries, in words (bovine coronary arteries [5]): did not alter
16 | Nc1ccc(S(=O)(=O)Nc2ccnn2-c2ccccc2)cc1 [sulfaphenazole] | – | – | Effect on 20-125I-14,15-EE5ZE binding, in words [2]: did not alter
